From publication PMC10500580 (ACS Omega, 2023)

Columns and labels:
Antioxidant = details: read-out: IC50 antioxidant activity; DPPH, absorbance at 517 nm
Outline: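 Test compound stocks at 22 mg/mL, diluted to working concentrations. DPPH radical was prepared at 4 mg per 100 mL pure methanol. Sample dilution and DPPH solution were mixed 1:2 by volume and left undisturbed overnight. Ascorbic acid in water served as the reference and was treated the same way. Absorbance was read at 517 nm, in triplicate.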

α-amylase = target: T1, α-amylase (Homo sapiens, UniProt P04746); assay: In vitro antidiabetic; assay type: biochemical
T1 sequence (P04746 16-511): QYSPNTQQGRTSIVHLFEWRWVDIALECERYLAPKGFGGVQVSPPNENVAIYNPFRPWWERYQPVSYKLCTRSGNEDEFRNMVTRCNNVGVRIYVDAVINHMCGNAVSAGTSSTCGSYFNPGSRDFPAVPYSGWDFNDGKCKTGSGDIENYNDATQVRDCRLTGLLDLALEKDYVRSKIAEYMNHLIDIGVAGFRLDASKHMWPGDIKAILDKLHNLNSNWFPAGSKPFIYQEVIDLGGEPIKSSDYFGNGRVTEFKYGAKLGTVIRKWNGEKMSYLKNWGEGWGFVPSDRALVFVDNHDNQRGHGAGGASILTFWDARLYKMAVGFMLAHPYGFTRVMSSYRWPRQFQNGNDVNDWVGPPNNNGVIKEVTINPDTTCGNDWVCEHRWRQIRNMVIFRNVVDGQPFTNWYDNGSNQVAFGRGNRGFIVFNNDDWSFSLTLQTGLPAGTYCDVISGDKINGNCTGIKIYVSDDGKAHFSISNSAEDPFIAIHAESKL

| SMILES | IC50 (Antioxidant) | IC50 (α-amylase) | inhibition against diabetes (in words) (α-amylase; conclusion, qualitative grade) |
| --- | --- | --- | --- |
| C=CCOC(=O)c1ccccc1C(=O)OCC [HR3, 1-allyl 2-ethyl phthalate] | 15.1 µM | – | – |
| CC(C)CCCCCOC(=O)c1ccccc1C(=O)OCCCCCC(C)C [HR5, bis (6-methylheptyl) phthalate] | 15.6 µM | 11.7 µM | excellent inhibition |
